Assay results: ChEMBL document CHEMBL1212759, “Antifungal activity of colistin against mucorales species in vitro and in a murine model of Rhizopus oryzae pulmonary infection” (Antimicrob Agents Chemother, 2010)
The source made the active and inactive calls. No cut-off for these calls is given here.

Legend:
Format in all cases: functional, organism-based
Rhizopus arrhizus [1] = experiment: Fungicidal activity against Rhizopus oryzae 5799 at 2 ug/ml after 6 hrs by DiBAC staining
Outline: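 Spores were grown to mycelia in RPMI 1640 plus 0.15% Junlon, shaken 18 h at 37°C. Mycelia were pelleted and exposed 6 h at 37°C with shaking to colistin (two levels), amphotericin B 2 μg/ml, or drug-free medium. They were washed in MOPS pH 7, stained with DiBAC 2 μg/ml for 1 h in the dark at ambient temperature, and imaged by fluorescence microscopy with an FITC filter.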

Rhizopus arrhizus [2] = experiment: Antifungal activity against Rhizopus oryzae infected in BALB/c mouse pulmonary mucormycosis model assessed as decrease in fungal burden at 80 mg/kg/day, ip by RT-qPCR analysis
Outline: (§1)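 Female BALB/c mice (18–22 g) were immunosuppressed with cyclophosphamide 75 mg/kg i.p. and cortisone acetate 300 mg/kg s.c., then infected intranasally with ~3,500 R. oryzae spores. Colistimethate 40 mg/kg i.p. was given every 12 h for 5 days, starting 3 h post-infection; controls got saline. Groups of 10, run three times. Mortality was followed twice daily for 10 days; lung fungal burden by qPCR of rRNA gene, duplicate.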

Rhizopus arrhizus [3] = experiment: Antimicrobial activity against Rhizopus oryzae infected in BALB/c mouse pulmonary mucormycosis model assessed as increase in survival rate at 5 mg/kg/day, itn after 10 days
Outline: (§2)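 Female BALB/c mice were immunosuppressed with cyclophosphamide and cortisone acetate and infected intranasally with ~3,500 R. oryzae spores. As prophylaxis, intranasal colistimethate 2.5 mg/kg was given every 12 h for 5 days, starting 1 day before infection; on infection day it was given 3 h after spores. Groups of 10, run three times. Survival was followed over 10 days; lung burden by rRNA-gene qPCR.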

Rhizopus arrhizus [4] = experiment: Antimicrobial activity against Rhizopus oryzae infected in BALB/c mouse pulmonary mucormycosis model assessed as effect on fungus-induced mortality rate at 80 mg/kg/day, ip after 10 days; outline: as §1
Rhizopus arrhizus [5] = experiment: Antifungal activity against Rhizopus oryzae infected in BALB/c mouse pulmonary mucormycosis model assessed as decrease in fungal burden at 5 mg/kg/day, itn by RT-qPCR analysis; outline: as §2

Compound | Activity (Rhizopus arrhizus [1]) | inhibition (Rhizopus arrhizus [2]) | survival (Rhizopus arrhizus [3]) [%] | Activity (Rhizopus arrhizus [4]) | inhibition (Rhizopus arrhizus [5])
C[C@@H]1[C@H](O)[C@@H](C)/C=C/C=C/C=C/C=C/C=C/C=C/C=C/[C@H](O[C@@H]2O[C@H](C)[C@@H](O)[C@H](N)[C@@H]2O)C[C@@H]2O[C@](O)(C[C@@H](O)C[C@@H](O)[C@H](O)CC[C@@H](O)C[C@@H](O)CC(=O)O[C@H]1C)C[C@H](O)[C@H]2C(=O)O | Active |  |  |  | 
COLISTIMETHATE |  | inactive | 61 | inactive | Active
